Where two headings read alike, the source gives them in different places.
Experiments:
hSULT2A1 [1] = molecular target: T1, hSULT2A1 (Homo sapiens, UniProt Q06520); assay: Structural modification of hSULT2A1 by quinones, proteolytic digestion and LC/MS; details: 15 μM hSULT2A1 with 250 μM quinone, 1 h, pH 8.0, 25 °C
T1 sequence (Q06520 1-285): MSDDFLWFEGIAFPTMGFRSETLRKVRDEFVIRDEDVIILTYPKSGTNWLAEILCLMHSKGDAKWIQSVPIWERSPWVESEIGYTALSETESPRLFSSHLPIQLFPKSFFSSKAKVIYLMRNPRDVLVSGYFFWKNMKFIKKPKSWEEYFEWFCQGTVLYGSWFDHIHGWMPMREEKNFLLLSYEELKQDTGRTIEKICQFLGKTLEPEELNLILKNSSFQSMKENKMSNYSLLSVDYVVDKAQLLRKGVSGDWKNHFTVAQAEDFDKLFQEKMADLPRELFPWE
In short: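 Recombinant hSULT2A1 was expressed in E. coli BL21(DE3), purified, and desalted of DTT into 50 mM Tris-HCl pH 8.0. 15 μg enzyme was reacted with quinone (17:1 molar ratio), then alkylated with 45 mM final 4-vinylpyridine for 1 h. Digestion used 0.6 μg trypsin with 10% v/v acetonitrile at 37 °C for 16 h, plus 1 μg Glu-C where needed. Peptides were analysed by LC/MS.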

hSULT2A1 [2] = molecular target: T1, hSULT2A1; assay: Binding of PAP to quinone-pretreated hSULT2A1; details: in the absence of DHEA; pretreatment with 10 μM quinone
In short: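 Purified recombinant hSULT2A1 was expressed in E. coli BL21(DE3) and pretreated with test compound for 1 h at 25 °C. It was then placed at 15 nM final (dimer) in 0.25 M potassium phosphate, pH 7.4, without DHEA, 20 min before titration. PAP was added to 0.5–300 μM final at 37 °C. Intrinsic fluorescence (ex 290/em 347 nm) was read 10 s after each addition, dilution-corrected, in duplicate. Dissociation constants were derived.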

hSULT2A1 [3] = molecular target: T1, hSULT2A1; format: biochemical; details: 100-fold dilution, 0.5 μM DHEA (Figure 4)
In short: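 E. coli-expressed, purified hSULT2A1 was preincubated with test compound for 1 h at 25 °C, then diluted 100-fold into a standard assay containing 0.5 μM 3H-DHEA. The mixture was prewarmed at 37 °C for 2 min, and the reaction was started with 30 ng of enzyme. It ran for 3 or 4 min at 37 °C to keep initial velocity. Runs were in triplicate, mean ± SD, compared with untreated enzyme by paired two-tailed t test (p < 0.05).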

Row | Compound | Protein adducts at cysteines of hSULT2A1 (hSULT2A1 [1]) | Binding of PAP to the pretreated enzyme (hSULT2A1 [2]) | Catalytic activity of hSULT2A1 following preincubation with PBQ (hSULT2A1 [3]; PBQ 0.5 μM or 1.0 μM) | Catalytic activity of hSULT2A1 following preincubation with PBQ (hSULT2A1 [3]; PBQ 5.0 μM or higher)
1 | O=C1C=C(Cl)C(=O)C(c2ccc(Cl)cc2)=C1Cl [3,6,4′-triCl-BQ, 4′-chlorophenyl-3,6-dichloro-2,5-benzoquinone] | a dichlorinated adduct was found in the digested peptides containing Cys55 and Cys199 | – | – | –
2 | O=C1C=CC(=O)C(c2ccccc2Cl)=C1 [2′-Cl-BQ, 2′-chlorophenyl-2,5-benzoquinone] | protein adducts were observed at Cys55 and Cys199 | no detectable binding of PAP | – | –
3 | O=C1C=CC(=O)C(c2ccccc2)=C1 [PBQ, phenyl-2,5-benzoquinone] | protein adducts were observed at Cys55 and Cys199 | – | increase in the catalytic activity | decreases in catalytic activity
4 | 4′-chlorophenyl-2,5-benzoquinone [4′-Cl-BQ] | protein adducts were observed at Cys55 and Cys199 | no detectable binding of PAP | – | –
